Data taken from ChEMBL document CHEMBL2385051, “Facile synthesis of new imidazo[1,2-a]pyridines carrying 1,2,3-triazoles via click chemistry and their antiepileptic studies” (Bioorg Med Chem Lett, 2013).
Activity calls are given as the source filed them. No cut-off for these calls is given here.

Legend:
Mus musculus [1] = experiment: Neurotoxicity in NMRI mouse assessed as minimal motor impairment at 20 to 100 mg/kg, ip after 4 hrs by rotarod test; type: toxicity, organism-based; parameters: dose 20-100 mg/kg, route intraperitoneal; details: in vivo
In short: (§1)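 Rotarod motor-impairment test in mice given 20, 40 and 100 mg/kg doses, read 0.5 and 4 h after administration. The value recorded is the minimal dose producing toxicity in more than 50% of mice.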

Mus musculus [2] = experiment: Neurotoxicity in NMRI mouse assessed as minimal motor impairment at 20 to 100 mg/kg, ip after 0.5 hrs by rotarod test; type: toxicity, organism-based; parameters: dose 20-100 mg/kg, route intraperitoneal; details: in vivo; in short: as §1
Mus musculus [3] = experiment: Anticonvulsant activity in NMRI mouse assessed as protection against subcutaneous pentylene tetrazole-induced seizure at 20 to 100 mg/kg, ip after 4 hrs; type: functional, organism-based
In short: (§2)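 Mice received 20, 40 and 100 mg/kg test doses. Seizures were induced by electrical shock (MES) or PTZ injection (scPTZ) at 0.5 and 4 h after dosing. The value recorded is the minimal dose protecting more than 50% of mice against seizure.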

Mus musculus [4] = experiment: Anticonvulsant activity in NMRI mouse assessed as protection against maximal electroshock-induced seizures at 20 to 100 mg/kg, ip after 4 hrs; type: functional, organism-based; in short: as §2
Mus musculus [5] = experiment: Anticonvulsant activity in NMRI mouse assessed as protection against maximal electroshock-induced seizures at 20 to 100 mg/kg, ip after 0.5 hrs; type: functional, organism-based; in short: as §2
Mus musculus [6] = experiment: Anticonvulsant activity in NMRI mouse assessed as protection against subcutaneous pentylene tetrazole-induced seizure at 20 to 100 mg/kg, ip after 0.5 hrs; type: functional, organism-based; in short: as §2
[7] = Neurotoxicity in ip dosed NMRI mouse assessed as dose required to cause minimal motor impairment after 4 hrs by rotarod test; type: toxicity, organism-based; details: in vivo, read-out: MTC50; in short: as §1
[8] = Neurotoxicity in ip dosed NMRI mouse assessed as dose required to cause minimal motor impairment after 0.5 hrs by rotarod test; type: toxicity, organism-based; details: in vivo, read-out: MTC50; in short: as §1
Mus musculus [9] = experiment: Anticonvulsant activity in ip dosed NMRI mouse assessed as dose required to cause protection against subcutaneous pentylene tetrazole-induced seizure after 4 hrs; type: functional; details: read-out: MED; in short: as §2
Mus musculus [10] = experiment: Anticonvulsant activity in ip dosed NMRI mouse assessed as dose required to cause protection against subcutaneous pentylene tetrazole-induced seizure after 0.5 hrs; type: functional; details: read-out: MED; in short: as §2
Mus musculus [11] = experiment: Anticonvulsant activity in ip dosed NMRI mouse assessed as dose required to cause protection against maximal electroshock-induced seizures after 4 hrs; type: functional; details: read-out: MED; in short: as §2
Mus musculus [12] = experiment: Anticonvulsant activity in ip dosed NMRI mouse assessed as dose required to cause protection against maximal electroshock-induced seizures after 0.5 hrs; type: functional; details: read-out: MED; in short: as §2

Structure (SMILES)	Activity (Mus musculus [1])	Activity (Mus musculus [2])	Activity (Mus musculus [3])	Activity (Mus musculus [4])	Activity (Mus musculus [5])	Activity (Mus musculus [6])	TD50 at 4 h [7] [mg/kg]	TD50 at 0.5 h [8] [mg/kg]	minimal effective dose (Mus musculus [9]) [mg/kg]	minimal effective dose (Mus musculus [10]) [mg/kg]	minimal effective dose (Mus musculus [11]) [mg/kg]	minimal effective dose (Mus musculus [12]) [mg/kg]
Cc1ccc(Cn2cc(CO/N=C/c3c(-c4ccccc4)nc4ccc(Br)cn34)nn2)cc1	Non-toxic	Non-toxic	inactive	inactive	inactive	inactive	–	–	–	–	–	–
Cc1cccn2c(/C=N/OCc3cn(Cc4ccc([N+](=O)[O-])cc4)nn3)c(-c3ccc(F)cc3)nc12	–	–	–	inactive	inactive	inactive	100	100	40	–	–	–
Cc1ccc(-c2nc3ccc(Br)cn3c2/C=N/OCc2cn(Cc3ccc([N+](=O)[O-])cc3)nn2)cc1	Non-toxic	Non-toxic	–	–	–	–	–	–	20	20	100	40
Cc1cccn2c(/C=N/OCc3cn(Cc4ccc(C#N)cc4)nn3)c(-c3ccc(F)cc3)nc12	–	–	–	inactive	inactive	inactive	100	100	40	–	–	–
C#CCO/N=C/c1c(-c2ccc(F)cc2)nc2ccc(Br)cn12	Non-toxic	Non-toxic	inactive	inactive	inactive	–	–	–	–	40	–	–
Cc1cccn2c(/C=N/O)c(-c3ccccc3)nc12	Non-toxic	Non-toxic	inactive	inactive	inactive	inactive	–	–	–	–	–	–
Cc1ccc(-c2nc3c(C)cccn3c2/C=N/OCc2cn(Cc3ccc([N+](=O)[O-])cc3)nn2)cc1	Non-toxic	Non-toxic	–	–	–	–	–	–	20	20	40	40
Cc1ccc(-c2nc3ccc(Br)cn3c2/C=N/O)cc1	Non-toxic	Non-toxic	–	–	inactive	–	–	–	20	20	100	–
C#CCO/N=C/c1c(-c2ccc(C)cc2)nc2ccc(Br)cn12	Non-toxic	Non-toxic	–	–	inactive	–	–	–	40	20	20	–
N#Cc1ccc(Cn2cc(CO/N=C/c3c(-c4ccc(F)cc4)nc4ccc(Br)cn34)nn2)cc1	–	Non-toxic	–	–	inactive	inactive	100	–	100	–	100	–
O=[N+]([O-])c1ccc(Cn2cc(CO/N=C/c3c(-c4ccc(F)cc4)nc4ccc(Br)cn34)nn2)cc1	–	Non-toxic	–	–	inactive	–	100	–	100	40	100	–
O=[N+]([O-])c1ccc(Cn2cc(CO/N=C/c3c(-c4ccccc4)nc4ccc(Br)cn34)nn2)cc1	Non-toxic	Non-toxic	–	–	inactive	–	–	–	40	20	40	–
Cc1ccc(Cn2cc(CO/N=C/c3c(-c4ccc(C)cc4)nc4c(C)cccn34)nn2)cc1	Non-toxic	Non-toxic	inactive	inactive	inactive	inactive	–	–	–	–	–	–
O=C1NC(=O)C(c2ccccc2)(c2ccccc2)N1 [PHENYTOIN]	–	–	–	–	–	–	–	–	–	–	20	20
Cc1ccc(Cn2cc(CO/N=C/c3c(-c4ccccc4)nc4c(C)cccn34)nn2)cc1	Non-toxic	Non-toxic	inactive	inactive	inactive	inactive	–	–	–	–	–	–
C#CCO/N=C/c1c(-c2ccccc2)nc2ccc(Br)cn12	Non-toxic	Non-toxic	inactive	inactive	inactive	inactive	–	–	–	–	–	–
Cc1ccc(-c2nc3c(C)cccn3c2/C=N/OCc2cn(Cc3ccc(C#N)cc3)nn2)cc1	–	Non-toxic	–	inactive	inactive	inactive	100	–	100	–	–	–
O/N=C/c1c(-c2ccccc2)nc2ccc(Br)cn12	Non-toxic	Non-toxic	inactive	inactive	inactive	inactive	–	–	–	–	–	–
COc1ccc(Cn2cc(CO/N=C/c3c(-c4ccc(F)cc4)nc4ccc(Br)cn34)nn2)cc1	Non-toxic	Non-toxic	inactive	inactive	inactive	inactive	–	–	–	–	–	–
Cc1cccn2c(/C=N/OCc3cn(Cc4ccc([N+](=O)[O-])cc4)nn3)c(-c3ccccc3)nc12	Non-toxic	Non-toxic	inactive	inactive	inactive	inactive	–	–	–	–	–	–
C#CCO/N=C/c1c(-c2ccc(C)cc2)nc2c(C)cccn12	Non-toxic	Non-toxic	–	–	–	–	–	–	20	20	40	20
Cc1ccc(-c2nc3c(C)cccn3c2/C=N/O)cc1	Non-toxic	Non-toxic	–	–	inactive	–	–	–	40	20	40	–
COc1ccc(Cn2cc(CO/N=C/c3c(-c4ccccc4)nc4c(C)cccn34)nn2)cc1	Non-toxic	Non-toxic	–	–	inactive	–	–	–	100	40	40	–
